Article PMC9089800 (RSC Advances, 2018)

What was measured:
MCF7 = experiment: MTT growth inhibition / cytotoxicity assay, MCF7; format: cell-based, human; settings: Homo sapiens, MCF7, 48 h, read-out: IC50 in μM MCF7, MTT, 48 h, 0–100 μM
MCF7 cells [1] = experiment: DNA fragmentation assay; format: cell-based, human; settings: MCF7, 24 h; 30 μM of 9, 20 μM of 10
MCF10A = experiment: cells; format: cell-based; settings: 48 h
caspase 9 = experiment: Western blot for apoptotic pathway; format: cell-based, human; settings: MCF7, 24 h; 30 μM of 9, 20 μM of 10
In short: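 MCF7 cells exposed 24 h to DMSO vehicle or test compound. Lysed 20 min on ice in Tris pH 7.4/EDTA/NaCl/NaF/orthovanadate/0.5% Triton X-100, then cleared at 16000 × g at 4 °C. Protein quantified by Bradford; samples boiled in Laemmli buffer. SDS-PAGE, PVDF transfer, 3% milk/TBST block. Anti-caspase 9 overnight at 4 °C; HRP secondary; chemiluminescent detection.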

MCF7 cells [2] = experiment: Cell cycle analysis by FACS; format: cell-based, human; settings: MCF7, 24 h; 30 μM of 9, 20 μM of 10
In short: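 Cells seeded a day before; treated 24 h with test compound or DMSO vehicle (final DMSO <0.02%). Cells trypsinised, pelleted at 4 °C, fixed overnight at 4 °C in chilled 95% ethanol, and PBS-washed. Stained with propidium iodide plus RNase in PBS/2 mM MgCl2 for 20 min at 37 °C, then acquired by flow cytometry. Three repeats; mean sub-G1 population plotted.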

MCF7 cells [3] = experiment: Immunostaining; format: cell-based, human; settings: IC50 concentration, 12 hours
In short: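 Cells grown overnight as a monolayer on coverslips, then exposed to test compound for 12 h. Fixed in 3.7% formaldehyde for 20 min at room temperature in the dark. Permeabilised with 0.5% Tween-20 for 30 min, then blocked with 3% BSA. Stained 1 h with anti-α-tubulin, then 1 h with Alexa Fluor 594 secondary. DNA counterstained with Hoechst; mounted in DABCO/glycerol.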

Row | Compound | IC50 (MCF7) | further results
1 | C=C1[C@@H]2[C@H]3OC(=O)[C@@H](CN[C@@H](C)c4ccccc4)[C@@H]3CCC(=C)[C@@H]2C[C@@H]1O [Compound 4, (3R,3aS,6aR,8S,9aR,9bS)-8-Hydroxy-6,9-dimethylene-3-((((S)-1-phenylethyl)amino)methyl)decahydroazuleno[4,5-b]furan-2(3H)-one] | > 100 µM | –
2 | C=C1[C@@H]2[C@H]3OC(=O)[C@@H](CN[C@H](C)c4ccccc4)[C@@H]3CCC(=C)[C@@H]2C[C@@H]1O [Compound 6, (3R,3aS,6aR,8S,9aR,9bS)-8-Hydroxy-6,9-dimethylene-3-((((R)-1-phenylethyl)amino)methyl)decahydroazuleno[4,5-b]furan-2(3H)-one] | > 100 µM | –
3 | C=C1[C@@H]2[C@H]3OC(=O)[C@@H](CN[C@@H](C)c4cccc5ccccc45)[C@@H]3CCC(=C)[C@@H]2C[C@@H]1OC(C)=O [Compound 7, (3R,3aS,6aR,8S,9aR,9bS)-6,9-Dimethylene-3-((((S)-1-(naphthalen-1-yl)ethyl)amino)methyl)-2-oxododecahydroazuleno[4,5-b]furan-8-yl acetate] | > 100 µM | –
4 | C=C1[C@@H]2[C@H]3OC(=O)[C@@H](CN[C@@H](C)c4cccc5ccccc45)[C@@H]3CCC(=C)[C@@H]2C[C@@H]1O [Compound 8, (3R,3aS,6aR,8S,9aR,9bS)-8-Hydroxy-6,9-dimethylene-3-((((S)-1-(naphthalene-1-yl)ethyl)amino)methyl)decahydroazuleno[4,5-b] furan-2(3H)-one] | 75.8 ± 3 µM | –
5 | C=C1[C@@H]2[C@H]3OC(=O)[C@@H](CN[C@H](C)c4cccc5ccccc45)[C@@H]3CCC(=C)[C@@H]2C[C@@H]1O [Compound 10, (3R,3aS,6aR,8S,9aR,9bS)-8-Hydroxy-6,9-dimethylene-3-((((R)-1-(naphthalen-1-yl)ethyl)amino)methyl)decahydroazuleno[4,5-b] furan-2(3H)-one] | – | fragmentation of genomic DNA (ladder on agarose gel) (MCF7 cells [1]): substantial fragmented DNA ladder; IC50 (MCF10A; Homo sapiens, MCF-10A, read-out: IC50 in μM MCF10A): > 100 µM; cytotoxic effect on normal breast epithelial MCF10A cells (in words) (MCF10A; MTT): minimal cytotoxic effect; apoptotic pathway (caspase 9 immunoblot) (caspase 9): cleavage of caspase 9; apoptotic (sub-G1) population (MCF7 cells [2]): significantly increased the apoptotic populations; DNA fragmentation by Hoechst staining, tubulin morphology (MCF7 cells [3]): fragmented DNA
6 | C=C1[C@@H]2[C@H]3OC(=O)[C@@H](CN[C@H](C)C4CCCCC4)[C@@H]3CCC(=C)[C@@H]2C[C@@H]1O [Compound 11, (3R,3aS,6aR,8S,9aR,9bS)-3-((((R)-1-Cyclohexylethyl)amino)methyl)-8-hydroxy-6,9-dimethylenedecahydroazuleno[4,5-b]furan-2(3H)-one] | > 100 µM | –
7 | C=C1[C@@H]2[C@H]3OC(=O)[C@@H](CN[C@@H](C)C4CCCCC4)[C@@H]3CCC(=C)[C@@H]2C[C@@H]1O [Compound 12, (3R,3aS,6aR,8S,9aR,9bS)-3-((((S)-1-Cyclohexylethyl)amino)methyl)-8-hydroxy-6,9-dimethylenedecahydroazuleno[4,5-b]furan-2(3H)-one] | > 100 µM | –
8 | C=C1[C@@H]2[C@H]3OC(=O)[C@@H](CN4CCOCC4)[C@@H]3CCC(=C)[C@@H]2C[C@@H]1OC(C)=O [Compound 17, (3R,3aS,6aR,8S,9aR,9bS)-6,9-Dimethylene-3-(morpholinomethyl)-2-oxododecahydroazuleno[4,5-b]furan-8-yl acetate] | > 100 µM | –
9 | C=C1[C@@H]2[C@H]3OC(=O)[C@@H](CN4CCOCC4)[C@@H]3CCC(=C)[C@@H]2C[C@@H]1O [Compound 18, (3R,3aS,6aR,8S,9aR,9bS)-8-Hydroxy-6,9-dimethylene-3-(morpholinomethyl)decahydroazuleno[4,5-b]furan-2(3H)-one] | > 100 µM | –
10 | C=C1[C@@H]2[C@H]3OC(=O)[C@@H](CN4CCCC4)[C@@H]3CCC(=C)[C@@H]2C[C@@H]1O [Compound 19, (3R,3aS,6aR,8S,9aR,9bS)-8-Hydroxy-6,9-dimethylene-3-(pyrrolidin-1-ylmethyl)decahydroazuleno[4,5-b]furan-2(3H)-one] | > 100 µM | –
11 | C=C1[C@@H]2[C@H]3OC(=O)[C@@H](CN4CCCCC4)[C@@H]3CCC(=C)[C@@H]2C[C@@H]1O [Compound 20, (3R,3aS,6aR,8S,9aR,9bS)-8-Hydroxy-6,9-dimethylene-3-(piperidin-1-ylmethyl)decahydroazuleno[4,5-b]furan-2(3H)-one] | > 100 µM | –
12 | C=C1[C@@H]2[C@H]3OC(=O)[C@@H](COC)[C@@H]3CCC(=C)[C@@H]2C[C@@H]1O [Compound 22, (3R,3aS,6aR,8S,9aR,9bS)-8-Hydroxy-3-(methoxymethyl)-6,9-dimethylenedecahydroazuleno[4,5-b]furan-2(3H)-one] | > 100 µM | –
13 | C=C1[C@@H]2[C@H]3OC(=O)/C(=C/c4ccc(C)cc4)[C@@H]3CCC(=C)[C@@H]2C[C@@H]1OC(C)=O [Compound 23, (3aS,6aR,8S,9aR,9bS)-3-((E)-4-Methylbenzylidene)-6,9-dimethylene-2-oxododecahydroazuleno[4,5-b]furan-8-yl acetate] | > 100 µM | –
14 | C=C1[C@@H]2[C@H]3OC(=O)/C(=C/c4cccc(C(F)(F)F)c4)[C@@H]3CCC(=C)[C@@H]2C[C@@H]1OC(C)=O [Compound 24, (3aS,6aR,8S,9aR,9bS)-6,9-Dimethylene-2-oxo-3-((E)-3-(trifluoro-methyl)benzylidene)dodecahydroazuleno[4,5-b]furan-8-yl acetate] | > 100 µM | –
15 | C=C1[C@@H]2[C@H]3OC(=O)/C(=C/c4ccc(Cl)cc4)[C@@H]3CCC(=C)[C@@H]2C[C@@H]1OC(C)=O [Compound 25, (3aS,6aR,8S,9aR,9bS)-3-((E)-4-Chlorobenzylidene)-6,9-dimethylene-2-oxododecahydroazuleno[4,5-b]furan-8-yl acetate] | > 100 µM | –
16 | C=C1[C@@H]2[C@H]3OC(=O)/C(=C/c4c(OC)cccc4[N+](=O)[O-])[C@@H]3CCC(=C)[C@@H]2C[C@@H]1OC(C)=O [Compound 26, (3aS,6aR,8S,9aR,9bS)-3-((E)-2-Methoxy-6-nitrobenzylidene)-6,9-dimethylene-2-oxododecahydroazuleno[4,5-b]furan-8-yl acetate] | > 100 µM | –
17 | C=C1[C@@H]2[C@H]3OC(=O)/C(=C/c4ccc(C)c([N+](=O)[O-])c4)[C@@H]3CCC(=C)[C@@H]2C[C@@H]1OC(C)=O [Compound 27, (3aS,6aR,8S,9aR,9bS)-3-((E)-4-Methyl-3-nitrobenzylidene)-6,9-dimethylene-2-oxododecahydroazuleno[4,5-b]furan-8-yl acetate] | > 100 µM | –
18 | C=C1[C@@H]2[C@H]3OC(=O)/C(=C/c4ccc(NC(C)=O)c(C(F)(F)F)c4)[C@@H]3CCC(=C)[C@@H]2C[C@@H]1OC(C)=O [Compound 28, (3aS,6aR,8S,9aR,9bS)-3-((E)-4-Acetamido-3-(trifluoromethyl)benzylidene)-6,9-dimethylene-2-oxododecahydroazuleno[4,5-b] furan-8-yl acetate] | > 100 µM | –
19 | C=C1[C@@H]2[C@H]3OC(=O)/C(=C/c4ccccc4C)[C@@H]3CCC(=C)[C@@H]2C[C@@H]1OC(C)=O [Compound 29, (3aS,6aR,8S,9aR,9bS)-3-((E)-2-Methylbenzylidene)-6,9-dimethylene-2-oxododecahydroazuleno[4,5-b]furan-8-yl acetate] | 74 µM | –
20 | C=C1[C@@H]2[C@H]3OC(=O)/C(=C/c4ccc(C(=O)OC)cc4)[C@@H]3CCC(=C)[C@@H]2C[C@@H]1OC(C)=O [Compound 30, Methyl-4-((E)-((3aS,6aR,8S,9aR,9bS)-8-acetoxy-6,9-dimethylene-2-oxodecahydroazuleno[4,5-b]furan-3(2H)-ylidene)methyl)benzoate] | > 100 µM | –
21 | C=C1[C@@H]2[C@H]3OC(=O)/C(=C/c4ccccc4[N+](=O)[O-])[C@@H]3CCC(=C)[C@@H]2C[C@@H]1OC(C)=O [Compound 32, (3aS,6aR,8S,9aR,9bS)-6,9-Dimethylene-3-((E)-2-nitrobenzylidene)-2-oxododecahydroazuleno[4,5-b]furan-8-yl acetate] | 36.5 µM | –
22 | C=C1[C@@H]2[C@H]3OC(=O)/C(=C/c4ccc(Cl)cc4[N+](=O)[O-])[C@@H]3CCC(=C)[C@@H]2C[C@@H]1OC(C)=O [Compound 33, (3aS,6aR,8S,9aR,9bS)-3-((E)-4-Chloro-2-nitrobenzylidene)-6,9-dimethylene-2-oxododecahydroazuleno[4,5-b]furan-8-yl acetate] | > 100 µM | –
23 | C=C1[C@@H]2[C@H]3OC(=O)/C(=C/c4ccc(C)cc4[N+](=O)[O-])[C@@H]3CCC(=C)[C@@H]2C[C@@H]1OC(C)=O [Compound 34, (3aS,6aR,8S,9aR,9bS)-3-((E)-4-Methyl-2-nitrobenzylidene)-6,9-dimethylene-2-oxododecahydroazuleno[4,5-b]furan-8-yl acetate] | > 100 µM | –
